According to ChEMBL document CHEMBL5625173, “Antimycobacterial pyridine carboxamides: From design to in vivo activity” (Eur J Med Chem, 2023):
≈ marks a conversion by molar mass, not a printed value. Calls of active or inactive are those of the source. The calls are words filed in the database; no cut-off is given here.

Assays:
[1] = Cytotoxicity against human HepG2 cells assessed as inhibition of cell viability; format: toxicity, cell-based
[2] = tested on: Mycolicibacterium smegmatis; assay: Antimycobacterial activity against Mycobacterium smegmatis by alamar blue staining based microplate analysis; format: functional
How it was run: (§1)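 Microplate Alamar Blue assay, one of six mycobacterial strains tested (Mtb H37Rv, Mtb H37Ra, M. kansasii, M. avium, M. smegmatis, M. aurum); value reported as MIC.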

[3] = tested on: Mycobacterium tuberculosis; assay: Antimycobacterial activity against Mycobacterium tuberculosis H37Ra by alamar blue staining based microplate analysis; format: functional
How it was run: (§2)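 Microplate Alamar Blue assay. MIC values read at pH 6.6 (neutral). One acidic-pH test at pH 5.6 is footnoted separately.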

[4] = tested on: Mycobacterium tuberculosis; assay: Antimycobacterial activity against Mycobacterium tuberculosis H37Rv by alamar blue staining based microplate analysis; format: functional; how it was run: as §2
Mycobacterium avium = assay: Antimycobacterial activity against Mycobacterium avium by alamar blue staining based microplate analysis; format: functional; how it was run: as §2
[5] = Selectivity index, ratio of IC50 for cytotoxicity against human HepG2 cells to MIC for antimycobacterial activity against Mycobacterium tuberculosis H37Rv; format: toxicity, cell-based; conditions: read-out: Selectivity Index
Mycobacterium kansasii = assay: Antimycobacterial activity against Mycobacterium kansasii by alamar blue staining based microplate analysis; format: functional; how it was run: as §1
Mycolicibacterium aurum = assay: Antimycobacterial activity against Mycobacterium aurum by alamar blue staining based microplate analysis; format: functional; how it was run: as §1
[6] = tested on: Mycobacterium tuberculosis; assay: Antimycobacterial activity against Mycobacterium tuberculosis H37Rv infected in mouse assessed as reduction in colony formation in lungs at 50 mg/kg administered for 28 days; format: functional, organism-based; conditions: time 28.0 day
How it was run: (§3)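 Mice infected intranasally with Mtb H37Rv; infection allowed to develop four weeks. Then dosed for 28 days with sodium salt forms as water solution by gastric tube. Lung and spleen CFU determined and compared with untreated control group.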

[7] = tested on: Mycobacterium tuberculosis; assay: Antimycobacterial activity against Mycobacterium tuberculosis H37Rv infected in mouse assessed as reduction in colony formation in spleen at 50 mg/kg administered for 28 days; format: functional, organism-based; conditions: time 28.0 day; how it was run: as §3
[8] = tested on: Mycobacterium tuberculosis; assay: Antimycobacterial activity against Mycobacterium tuberculosis IZAK by alamar blue staining based microplate analysis; format: functional
[9] = Drug metabolism in human liver microsomes assessed as M2 metabolite formation at 90 uM incubated for 3 hrs; format: ADME, Microsome
How it was run: (§4)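 Phase I metabolite identification: ammonium salt of the compound (for solubility) or its lactone, 90 μM, incubated with human liver microsomes for 3 h; metabolites detected by HPLC-MS, positive ion mode, by m/z.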

[10] = tested on: Mycobacterium tuberculosis; assay: Antimycobacterial activity against Mycobacterium tuberculosis MAT1 by alamar blue staining based microplate analysis; format: functional
[11] = Drug metabolism in human liver microsomes assessed as M1 metabolite formation at 90 uM incubated for 3 hrs; format: ADME, Microsome; how it was run: as §4
[12] = Metabolic stability in human liver microsomes assessed as intrinsic clearance at 3 uM incubated for 45 mins by HPLC analysis; format: ADME, Microsome; conditions: read-out: CLH
How it was run: (§5)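 Ammonium salt or lactone, 3 μM, incubated with human liver microsomes at physiological pH; reactions stopped at 0, 5, 15, 30 and 45 min and analysed by HPLC-MS; k, t1/2 and intrinsic clearance calculated from the HPLC-MS records.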

[13] = Metabolic stability in human liver microsomes assessed as half life at 3 uM incubated for 45 mins by HPLC-MS analysis; format: ADME, Microsome; how it was run: as §5

SMILES	IC50 [1] [µM]	MIC [2] [µg/mL]	MIC [3] [µg/mL]	MIC [4] [µg/mL]	MIC (Mycobacterium avium) [µg/mL]	selectivity ratio [5]	MIC (Mycobacterium kansasii) [µg/mL]	MIC (Mycolicibacterium aurum) [µg/mL]	Activity [6]	Activity [7]	MIC [8] [µg/mL]	Drug metabolism [9]	MIC [10] [µg/mL]	Drug metabolism [11]	microsomal CLint at 3 µM [12] [µL/min/mg]	half-life at 3 µM [13] [h]
O=C(Nc1ccc(C(=O)O)c(O)c1)c1cccc(Cl)n1	> 1000	125 (≈ 427 µM)	125 (≈ 427 µM)	3.13 (≈ 10.7 µM)	100 (≈ 342 µM)	93.5	> 100	125 (≈ 427 µM)	–	–	–	–	–	–	–	–
O=C(O)c1ccc(NC(=O)c2ccc3ccccc3n2)cc1	> 50	≥ 500	31.2 (≈ 107 µM)	25 (≈ 85.5 µM)	25 (≈ 85.5 µM)	> 0.6	25 (≈ 85.5 µM)	62.5 (≈ 214 µM)	–	–	–	–	–	–	–	–
O=C(Nc1ccc(C(=O)O)c(O)c1)c1ccccn1	> 1000	15.6 (≈ 60.5 µM)	250 (≈ 968 µM)	1.56 (≈ 6.04 µM)	> 100	166	50 (≈ 194 µM)	62.5 (≈ 242 µM)	–	–	–	–	–	–	–	–
COc1ccnc(C(=O)Nc2ccc(C(=O)O)c(O)c2)c1	> 1000	125 (≈ 434 µM)	31.2 (≈ 108 µM)	1.56 (≈ 5.41 µM)	> 100	185	> 100	62.5 (≈ 217 µM)	–	–	–	–	–	–	–	–
Cc1cc(C(=O)Nc2ccc(C(=O)O)c(O)c2)ccn1	> 1000	≥ 125	≥ 125	12.5 (≈ 45.9 µM)	> 100	21.8	> 100	≥ 125	–	–	–	–	–	–	–	–
O=C(Nc1ccc(C(=O)O)c(O)c1)c1ccc(Cl)nc1	> 1000	≥ 250	125 (≈ 427 µM)	1.56 (≈ 5.33 µM)	100 (≈ 342 µM)	188	12.5 (≈ 42.7 µM)	≥ 250	inactive	Active	–	–	–	–	–	–
O=C(Nc1cnccn1)c1ccc2ccccc2n1	> 100	≥ 125	≥ 125	> 100	> 100	–	> 100	≥ 125	–	–	–	–	–	–	–	–
O=C(Nc1cnccn1)c1ccc(Cl)nc1	> 1000	≥ 250	≥ 250	> 100	> 100	–	> 100	≥ 250	–	–	–	–	–	–	–	–
Cc1cc(C(=O)Nc2cnccn2)cc(Cl)n1	> 250	≥ 500	≥ 500	> 100	> 100	–	> 100	≥ 500	–	–	–	–	–	–	–	–
O=C(Nc1cncc(Cl)n1)c1ccc2ccccc2n1	> 25	≥ 125	≥ 125	> 25	> 25	–	> 25	≥ 125	–	–	–	–	–	–	–	–
O=C(Nc1cnccn1)c1cccc(Cl)n1	> 250	≥ 500	≥ 500	> 100	> 100	–	50 (≈ 213 µM)	≥ 500	–	–	–	–	–	–	–	–
O=C(O)c1ccc(NC(=O)c2ccccn2)cc1	> 250	≥ 500	125 (≈ 516 µM)	> 100	> 100	–	> 100	250 (≈ 1030 µM)	–	–	–	–	–	–	–	–
O=C(Nc1cnccn1)c1ccccn1	> 1000	≥ 500	250 (≈ 1250 µM)	> 100	> 100	–	> 100	≥ 500	–	–	–	–	–	–	–	–
NC(=O)c1cnccn1 [PYRAZINAMIDE]	> 1000	≥ 500	≥ 500	> 100	> 100	–	> 100	≥ 500	–	–	–	–	–	–	–	–
O=C(Nc1ccc(C(=O)O)c(O)c1)c1ccncc1	> 1000	≥ 125	≥ 125	3.13 (≈ 12.1 µM)	100 (≈ 387 µM)	82.5	50 (≈ 194 µM)	≥ 125	–	–	–	–	–	–	–	–
Nc1cncc(Cl)n1	> 1000	≥ 500	≥ 500	> 100	> 100	–	> 100	≥ 500	–	–	–	–	–	–	–	–
Cc1cc(C(=O)Nc2ccc(C(=O)O)c(O)c2)cc(O)n1	> 1000	≥ 500	≥ 500	6.25 (≈ 21.7 µM)	> 100	46.1	> 100	≥ 500	–	–	–	–	–	–	–	–
O=C(Nc1ccc(C(=O)O)c(O)c1)c1ccc2ccccc2n1	> 1000	31.2 (≈ 101 µM)	31.2 (≈ 101 µM)	1.56 (≈ 5.06 µM)	100 (≈ 324 µM)	198	100 (≈ 324 µM)	15.6 (≈ 50.7 µM)	–	–	6.25 (≈ 20.3 µM)	Metabolite_Detected	12.5 (≈ 40.5 µM)	Metabolite_Detected	2.2	10.5
O=C(O)c1ccc(NC(=O)c2ccc(Cl)nc2)cc1	> 250	≥ 500	62.5 (≈ 226 µM)	> 100	> 100	–	> 100	250 (≈ 904 µM)	–	–	–	–	–	–	–	–
Cc1cc(C(=O)Nc2cncc(Cl)n2)ccn1	> 1000	≥ 500	≥ 500	> 100	> 100	–	> 100	250 (≈ 1010 µM)	–	–	–	–	–	–	–	–
O=C(Nc1ccc(C(=O)O)c(O)c1)c1cccc(C(F)(F)F)n1	> 163	250 (≈ 766 µM)	31.2 (≈ 95.8 µM)	3.13 (≈ 9.59 µM)	12.5 (≈ 38.3 µM)	34.1	12.5 (≈ 38.3 µM)	62.5 (≈ 192 µM)	–	–	–	–	–	–	–	–
